Most compounds without a hit are left out; they make up all but 3% or so of the library.
Statin myotox sup = suppressors of simvastatin-induced myotoxicity in C2C12 myotubes; ATP luminescence, 48 h; scaled: DMSO 0, geranylgeraniol control 100; rescue of ATP level, % at 7.49 µM; 330,000 compounds, 0.78% hits;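 active means mean ATP rescue above about 67%, or every replicate alone reaching that limit, limit read from the data, passing the limit was not always enough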;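 further: myotubes were challenged with 10 µM simvastatin during compound exposure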
Cneo AK release = causes C. neoformans cell lysis; adenylate kinase release luminescence, 4 h; normalised: neutral wells 0, clomiphene wells 100; lysis activity, % at 15 µM; 360,000 compounds, 0.2% hits; AID 651654;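 active means mean lysis activity across replicates of at least 80%, whatever share of replicates individually reach that level; inactive means mean lysis activity below 80%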
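Assay system: log-phase C. neoformans yeast / Quantity: yeast cell density of 5 × 10^6 cells/mL / Medium: fresh YPD growth medium / Compound: single dose / Timing: static 4 h at 37 °C with compound, 1 h detection / Measured by: adenylate kinase release luminescence / Read-out: lysis from increased AK signal / Benchmarks: Clomiphene as positive lysis control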
S100A4 inh HTS = inhibitors of human S100A4 binding to myosin IIA peptide. P26447. S100A4/TAMRA-MyoIIA peptide fluorescence polarization. inhibition, % at 10.7 µM. 360,000 compounds, 0.14% hits;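 active means mean inhibition of at least 70% across replicates, with every replicate also reaching that level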
Target sequence (P26447 whole entry, looked up): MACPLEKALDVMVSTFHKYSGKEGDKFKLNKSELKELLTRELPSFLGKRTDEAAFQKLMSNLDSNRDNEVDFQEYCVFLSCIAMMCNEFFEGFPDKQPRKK
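Test system – S100A4 monomer (human) · Compound – single-point compound testing · Schedule – 5 min incubation before reading · Probe or stimulus – TAMRA-labelled myosin IIA heavy-chain peptide probe, 5 nM · Benchmarks – neutral control DMSO, positive control TFP · Medium – Calcium-containing HEPES buffer, pH 7.2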
rRNA inh HTS = inhibits bacterial ribosomal RNA function over humanized ribosomes; E. coli WT GFP vs humanized-ribosome RFP mutants, fluorescence, 24 h; active compounds read low; DMSO median 0, no signal -100; GFP signal change (wild-type ribosome), % (no concentration beside the values); 350,000 compounds, 1.6% hits; AID 720706;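 active means significant combined selectivity score with lowered wild-type GFP, culture density cut under 30%, mutant RFP and density less affected; inactive means any of these conditions unmet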
PGC1a acetyl inh = lowers PGC1a acetylation signal in U2OS cells. AID 651687. inhibition, % at 15.6 µM. 350,000 compounds, 0.17% hits. AlphaScreen anti-acetyl-lysine; with virally co-expressed GCN5 acetyltransferase;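 active means every replicate shows inhibition of at least 40%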
SIRT5 inh = blocks human SIRT5 desuccinylation of peptide; Q9NXA8; Purified SirT5, succinyl-peptide AMC, trypsin-coupled fluorescence; inhibition, % at 15 µM; 330,000 compounds, 1.1% hits; AID 652115; in the data active means inhibition above about 15%
Target sequence (Q9NXA8 whole entry, looked up): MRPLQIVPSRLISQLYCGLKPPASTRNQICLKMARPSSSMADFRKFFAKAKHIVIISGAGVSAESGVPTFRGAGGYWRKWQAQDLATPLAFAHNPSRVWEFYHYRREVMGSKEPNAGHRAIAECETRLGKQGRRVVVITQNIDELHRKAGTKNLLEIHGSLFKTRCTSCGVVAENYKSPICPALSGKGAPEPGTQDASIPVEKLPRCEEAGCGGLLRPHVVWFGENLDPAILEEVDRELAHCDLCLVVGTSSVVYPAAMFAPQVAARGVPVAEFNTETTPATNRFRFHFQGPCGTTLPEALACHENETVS
A number is an active result; – = inactive; · = not tested or not shown.

SMILES | Statin myotox sup | Cneo AK release | S100A4 inh HTS | rRNA inh HTS | PGC1a acetyl inh | SIRT5 inh
O=C(NC(=S)NCc1ccco1)c1ccccc1 | – | · | – | – | – | –
Cn1c(=S)[nH]c2sc3c(c2c1=O)CCC(C(C)(C)C)C3 (stereo not drawn) | · | · | – | – | · | 35
C[C@H](CO)N1C[C@H](C)[C@H](CN(C)C(=O)Nc2cccc(F)c2)Oc2cc(/C=C/c3ccccc3)ccc2S1(=O)=O | – | – | – | – | – | –
COc1ccc(C)cc1N(C)C(=O)Cc1c(C(=O)O)n(C)c2ccccc12 | – | – | – | – | – | 28.6
CCNC(=O)[C@@H]1[C@@H](CO)[C@@H]2Cn3c(ccc(-c4cccc(C(=O)N(C)C)c4)c3=O)[C@H]1N2 | · | · | – | – | – | –
Cc1ccn2cc(-c3cccc(S(=O)(=O)N4CCCC4)c3)nc2c1 | – | – | – | -25 | – | –
CCCNC(=O)N1C[C@H](C)[C@H](OC)CN(C)C(=O)c2ccc(NC(=O)CC)cc2OC[C@H]1C | – | – | – | – | – | –
CC(C)CN(CC(C)C)C(=O)COn1nnc2ccc(S(=O)(=O)N3CCOCC3)cc21 | – | – | – | – | – | –
COc1ccc2cc(CN(Cc3cccnc3)Cc3nnnn3Cc3ccccc3)c(=O)[nH]c2c1 | · | · | – | -28 | · | –
C[C@@H]1CN([C@@H](C)CO)S(=O)(=O)c2ccc(-c3cccc(F)c3)cc2O[C@@H]1CN(C)CC1CC1 | – | – | – | – | – | –
COc1ccc(OCC2c3cc(OC)c(OC)cc3CCN2C(=O)C(C)C)cc1 (stereo not drawn) | · | · | – | -24 | – | –
CCn1c(SCC(=O)NCc2cccs2)nnc1-c1ccco1 | 105 | – | · | · | – | ·
Cc1ccc(-n2ncc3c(=O)[nH]c(SCC(=O)N4CCOCC4)nc32)cc1 | 129 | – | · | · | – | ·
C[C@H]1CN([C@@H](C)CO)C(=O)Cc2cc(NS(=O)(=O)c3ccc(F)cc3)ccc2O[C@H]1CN(C)CC1CCCCC1 | – | – | – | – | – | 17
C[C@@H]1CN([C@@H](C)CO)C(=O)c2cccc(NC(=O)Nc3ccc(C(F)(F)F)cc3)c2O[C@H]1CN(C)C(=O)NC1CCCCC1 | – | – | – | – | – | 101
O=C(CSc1nnc(-c2ccco2)n1Cc1ccccc1)c1ccccc1 | – | – | · | · | – | ·
COc1ccc(NC(=O)N(C)C[C@H]2OCCCC[C@@H](C)Oc3ccc(NC(=O)Cc4ccccc4)cc3C(=O)N([C@H](C)CO)C[C@@H]2C)cc1 | · | – | – | – | – | 19
O=[N+]([O-])/C=C\c1ccc(N2CCOCC2)cc1 | · | · | – | -19 | – | –
C[C@@H]1CN([C@H](C)CO)C(=O)c2cc(NC(=O)CCCCCC(=O)Nc3ccccc3N)ccc2O[C@@H]1CN(C)Cc1ccc(Oc2ccccc2)cc1 | · | · | – | – | – | –
COC(=O)[C@H](Cc1c[nH]c2ccccc12)NC(=O)NCc1ccc(OC)c(OC)c1 | – | – | – | – | – | 30.0
CCOC(=O)N(C)C[C@@H]1OCc2ccccc2-c2c(n(C)c3ccccc23)C(=O)N([C@H](C)CO)C[C@@H]1C | – | – | – | – | – | –
C[C@@H]1CN([C@@H](C)CO)C(=O)c2c(c3ccccc3n2C)-c2ccccc2CO[C@H]1CN(C)Cc1ccncc1 | · | – | – | – | – | –
COc1cc2c(cc1OC)CN(C(=O)c1ccc(S(=O)(=O)N3CCCC3)cc1)CC2 | · | · | – | – | – | –
COCC(=O)Nc1ccc2c(c1)C(=O)N(C)C[C@@H](OC)[C@H](C)CN(C(=O)c1cnccn1)[C@H](C)CO2 | – | – | – | – | – | –
C[C@@H]1CN([C@H](C)CO)C(=O)c2cccc(NC(=O)Nc3ccc(C(F)(F)F)cc3)c2O[C@@H]1CN(C)Cc1ccc(-c2ccccc2)cc1 | – | – | – | – | – | 103
SMILES | Statin myotox sup | Cneo AK release | S100A4 inh HTS | rRNA inh HTS | PGC1a acetyl inh | SIRT5 inh
C[C@H](CO)N1C[C@H](C)[C@H](CN(C)CC2CCCCC2)Oc2ccc(NC(=O)Nc3ccc(C(F)(F)F)cc3)cc2CC1=O | – | – | – | – | – | –
Cc1ccc(C(=O)CSc2nnc(-c3ccco3)n2Cc2ccccc2)cc1 | 82.9 | – | · | · | – | ·
O=C(Nc1cc(F)ccc1F)N1CC(=O)N2[C@H](C1)[C@H](c1ccc(C#CC3CCCC3)cc1)[C@@H]2CO | · | · | – | · | – | –
COc1cc2c(cc1OC)C(=O)CCS2 | 125 | – | · | · | – | ·
OC[C@@H]1[C@@H](c2ccccc2)C2(CN(Cc3nccs3)C2)N1Cc1ccncc1 | · | · | – | – | – | 16
O=C(Nc1ccc(Cl)cc1)Nc1nc(-c2ccccc2)cs1 | · | · | – | -37.7 | – | –
O=C(Nc1cccc(Cl)c1)c1ccc(NCCCN2CCOCC2)c([N+](=O)[O-])c1 | · | · | · | · | – | ·
CN(C)c1ccc(C2Nc3ccccc3C(=O)N2NS(C)(=O)=O)cc1 (stereo not drawn) | – | – | – | – | – | 31
CCN1C(=O)CS/C1=C(\C#N)S(=O)(=O)c1ccccc1 | – | – | · | · | – | ·
CC(NC(=O)COC(=O)C1CCN(c2ccc(C(F)(F)F)cn2)CC1)c1ccc(F)cc1 (stereo not drawn) | – | – | – | – | – | –
CSc1nsc(SCC(=O)NC2CCCCC2)n1 | 69 | – | · | · | – | ·
Cc1noc(C)c1S(=O)(=O)N(C)C[C@H]1Oc2ccc(NC(=O)Cc3ccccc3)cc2CC(=O)N([C@H](C)CO)C[C@@H]1C | – | – | · | – | – | ·
Cc1ccc(C(=O)N/N=C/c2cccc(OC(=O)/C=C/c3ccco3)c2)cn1 | · | · | – | – | – | 24.3
CN(C)C(=O)c1cccc(-c2ccc3c(c2)[C@@H]2[C@@H](CCN2C(=O)C2CCCCC2)[C@@H](CO)N3)c1 | – | – | · | – | – | ·
CCOC(=O)C1(CCOC)CCN(Cc2nc(-c3cccs3)oc2C)CC1 | 86 | – | – | – | – | –
CO[C@@H]1CN(C)C(=O)c2ccc(NC(C)=O)cc2OC[C@H](C)N(C(=O)Cc2cccnc2)C[C@@H]1C | – | – | – | – | – | –
Cc1cccc(S(=O)(=O)N2CC[C@@H]3[C@H](CO)Nc4ccc(C#Cc5cccc(F)c5)cc4[C@@H]32)c1 | – | – | – | – | – | –
CO[C@@H]1CN(C)C(=O)c2ccc(NC(C)=O)cc2OC[C@@H](C)N(S(=O)(=O)c2cn(C)cn2)C[C@@H]1C | – | – | – | – | – | –
COc1ccc(C(=O)N2c3ccc(F)cc3CCC2C)cc1OC (stereo not drawn) | – | – | · | · | – | ·
CC(=O)N(C)C[C@@H]1Oc2ncc(-c3cccc(F)c3)cc2C(=O)N([C@H](C)CO)C[C@@H]1C | – | – | – | – | – | –
C[C@@H]1CN([C@@H](C)CO)C(=O)c2cccc(NS(=O)(=O)c3cccs3)c2O[C@H]1CN(C)Cc1ccccc1 | – | – | – | – | – | –
COc1ccc(OCC(=O)Nc2ccccc2C(=O)Nc2ccc(C(=O)O)cc2)cc1 | · | – | – | – | – | –
CN(C)CC/C=C1/c2ccccc2COc2ccc(CC(=O)O)cc21 | – | – | 166 | – | – | –

Source: PubChem BioAssay (Broad Institute)
